Laboratory results reported in paper PMC10449972 (Clinical Pharmacokinetics, 2023).

Legend:
hepatic HSD-1 [1] = conditions: lowest daily dose of 1 mg ABT-384, last day of dosing; cited from earlier work
HSD-1 [2] = target: T1, HSD-1 (Homo sapiens, UniProt P28845); assay: TMDD model component: binding of SPI-62 to its pharmacological target HSD-1; assay type: in vivo, human (healthy adults)
Outline: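 Target-binding component of the simultaneous population PK/PD fit. Drug in the central compartment binds HSD-1 with a second-order association constant (Kon) to form a complex. The complex dissociates with a first-order constant (Koff). Rtotal is the total HSD-1 amount. Data were pooled plasma concentrations from single- and multiple-dose trials plus urinary HSD-1 activity from multiple-dose cohorts. Kd was derived as Koff/Kon, and IIV was exponential.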

human HSD-1 = conditions: measured in vitro; cited from earlier work
HSD-2 = conditions: cited from earlier work
HSD-1 [3] = target: T1, HSD-1; conditions: earlier TMDD model; cited from earlier work
[4] = single dose of 0.7 mg SPI-62, plasma; cited from earlier work
hepatic HSD-1 [5] = target: T2, hepatic HSD-1 (Homo sapiens, UniProt P28845); assay: Hepatic HSD-1 activity, urinary ratio; assay type: in vivo, human (healthy adults); conditions: regimens as low as 0.2 mg once daily, lowest dose tested
T2 sequence (P28845 whole entry): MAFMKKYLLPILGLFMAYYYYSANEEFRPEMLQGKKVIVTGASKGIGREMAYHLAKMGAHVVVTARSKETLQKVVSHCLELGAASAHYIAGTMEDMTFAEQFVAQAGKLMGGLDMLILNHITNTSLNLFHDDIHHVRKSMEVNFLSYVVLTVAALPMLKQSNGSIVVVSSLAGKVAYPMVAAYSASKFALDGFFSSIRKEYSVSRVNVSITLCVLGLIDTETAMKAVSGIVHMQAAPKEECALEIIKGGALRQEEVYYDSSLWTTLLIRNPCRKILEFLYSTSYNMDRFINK
Outline: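 Healthy adults in low-dose multiple-dose cohorts were given oral test compound: 3 mg loading then 0.2 mg once daily (days 2–14); 0.4 mg once daily (days 1–14); or 0.7 or 2 mg single dose, 6-day washout, then once daily (days 7–20). First-morning urine was collected predose and on scheduled days, and steroids were measured by LC-MS/MS. Activity ratio was fitted against time-matched model-predicted plasma concentration using a sigmoid inhibitory Imax model.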

hepatic HSD-1 [6] = target: T2, hepatic HSD-1; conditions: cited from earlier work

T1 sequence (P28845 whole entry): as above

Compound	Hepatic HSD-1 inhibition (hepatic HSD-1 [1])	Kd (HSD-1 [2])	Kd, ratio of Koff and Kon (HSD-1 [2]; calculated from TMDD model estimates)	Target capacity (Rtot) expressed as amount of SPI-62 (HSD-1 [2]; corresponds to 5460 nmol)	Kon, second-order association rate constant (HSD-1 [2]; estimated, final PK/PD model)	Ki (human HSD-1)	Activity on HSD-2 (HSD-2)	Rmax, capacity of the target, estimated using PK data alone (HSD-1 [3])	Average Cmax [4]	Inhibition of hepatic HSD-1 (hepatic HSD-1 [5])	Hepatic HSD-1 inhibition on day 6 (hepatic HSD-1 [6]; after single low dose, 6-day wash out, day 6)	HSD-1 inhibition after repeated doses (hepatic HSD-1 [6]; all low dose groups (0.2 mg with 3 mg loading dose, 0.4, 0.7, 2 mg QD))	Return of urinary HSD-1 ratio to baseline (hepatic HSD-1 [6]; approximately 16 days after the last dose, lowest dose 0.2 mg)	HSD-1 inhibition (urinary HSD-1 ratio) after the first dose (hepatic HSD-1 [6]; first dose of 0.7 mg)	Hepatic HSD-1 inhibition (hepatic HSD-1 [6]; following a single dose of 0.7 mg)
CC(C)(C(=O)NC1C2CC3CC1CC(C(N)=O)(C3)C2)N1CCN(c2ccc(C(F)(F)F)cn2)CC1 (stereo not drawn) [ABT-384]	full hepatic HSD-1 inhibition	–	–	–	–	–	–	–	–	–	–	–	–	–	–
Cn1c(-c2ccc(C(N)=O)cc2F)nnc1C(C)(C)Oc1c(F)cc(Cl)cc1F [SPI-62]	–	0.0272 nM	0.0272 nM	approximately 2.2 mg	2.34e+06 M⁻¹ s⁻¹	5.3 nM	minimal activity	6070 nmol	0.02 ng/mL	almost complete inhibition	> 30%	full HSD-1 inhibition	incomplete return	substantial HSD-1 inhibition	more than 40%
